ChEMBL document CHEMBL1138024, “Aryl urea analogs with broad-spectrum antibacterial activity” (Bioorg Med Chem Lett, 2004)
Values after ≈ are worked out from the molar mass of the structure shown.

Tests used:
Type in all cases: functional
Mus musculus [1] = experiment: In vivo antibacterial activity (Staphylococcus aureus) in a lethal murine model at a dose of 4.6 mg/kg; activity expressed as no. of mice alive/total tested; 3/10
Proteus vulgaris = experiment: Minimum inhibitory concentration against Proteus vulgaris ATCC 8427; value ranges from 12-25 uM
Huh-7 [2] = experiment: Cytotoxic concentration against Huh7 cells at 48 hours in MTT assay; details: Homo sapiens, Huh-7, 48 h
Staphylococcus aureus [3] = experiment: In vitro antibacterial activity against Staphylococcus aureus; value ranges from 6-12 uM
Mus musculus [4] = experiment: In vivo antibacterial activity (Staphylococcus aureus) in a lethal murine model at a dose of 150 mg/kg; activity expressed as no. of mice alive/total tested; 4/10
Enterococcus faecalis [5] = experiment: Minimum inhibitory concentration against Enterococcus faecalis ATCC 29212; value ranges from 3-6 uM
Mus musculus [6] = experiment: In vivo antibacterial activity (Staphylococcus aureus) in a lethal murine model at a dose of 18.8 mg/kg; activity expressed as no. of mice alive/total tested; 6/10
Klebsiella pneumoniae [7] = experiment: Minimum inhibitory concentration against Klebsiella pneumoniae ATCC 13383; value ranges from 3-6 uM
Mus musculus [8] = experiment: In vivo antibacterial activity (Staphylococcus aureus) in a lethal murine model at a dose of 75 mg/kg; activity expressed as no. of mice alive/total tested; 7/10
Staphylococcus aureus [9] = experiment: Minimum inhibitory concentration against Staphylococcus aureus ATCC 13709; value ranges from 3-6 uM
Streptococcus pyogenes [10] = experiment: Minimum inhibitory concentration against Streptococcus pyogenes ATCC 49399; value ranges from 3-6 uM
Escherichia coli [11] = experiment: Minimum inhibitory concentration against Escherichia coli ATCC 25922; value ranges from 12-25 uM
Mus musculus [12] = experiment: In vivo antibacterial activity (Staphylococcus aureus) in a lethal murine model at a dose of 37.6 mg/kg; activity expressed as no. of mice alive/total tested; 6/10
Mus musculus [13] = experiment: In vivo antibacterial activity (Staphylococcus aureus) in a lethal murine model at a dose of 9.4 mg/kg; activity expressed as no. of mice alive/total tested; 4/10
Staphylococcus aureus [14] = experiment: Minimum inhibitory concentration against Staphylococcus aureus ATCC 13709 (+4% BSA); value ranges from 25-50 uM
Outline: (§1)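 Same microdilution MIC against S. aureus ATCC 13709, but with 4% bovine serum albumin in the wells. Compound in 0.5% DMSO in water, inoculum about 10³–10⁴ CFU/well, duplicates. Growth was read as A595 after 20–24 h at 37°C against a compound-free control. MIC is reported as the range between full inhibition and viable growth.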

Pseudomonas aeruginosa = experiment: Minimum inhibitory concentration against Pseudomonas aeruginosa ATCC 25416
Enterococcus faecium = experiment: Minimum inhibitory concentration against Enterococcus faecium ATCC 6569
Staphylococcus aureus [15] = experiment: In vitro antibacterial activity against Staphylococcus aureus; value ranges from 12-25 uM
Staphylococcus aureus [16] = experiment: In vitro antibacterial activity against Staphylococcus aureus; value ranges from 3-6 uM
Staphylococcus aureus [17] = experiment: In vitro antibacterial activity against Staphylococcus aureus
Staphylococcus aureus [18] = experiment: In vitro antibacterial activity against Staphylococcus aureus; value ranges from 50-100 uM
Staphylococcus aureus [19] = experiment: In vitro antibacterial activity against Staphylococcus aureus; value ranges from 25-50 uM
Mus musculus [20] = experiment: In vivo antibacterial activity (Staphylococcus aureus) in a lethal murine model at a dose of 9.4 mg/kg; activity expressed as no. of mice alive/total tested; 2/10
Enterococcus faecalis [21] = experiment: Minimum inhibitory concentration against Enterococcus faecalis ATCC 29212
Klebsiella pneumoniae [22] = experiment: Minimum inhibitory concentration against Klebsiella pneumoniae ATCC 13383; value ranges from 6-12 uM
Mus musculus [23] = experiment: In vivo antibacterial activity (Staphylococcus aureus) in a lethal murine model at a dose of 18.8 mg/kg; activity expressed as no. of mice alive/total tested; 4/10
Escherichia coli [24] = experiment: Minimum inhibitory concentration against Escherichia coli ATCC 25922; value ranges from 6-12 uM
Staphylococcus aureus [25] = experiment: Minimum inhibitory concentration against Staphylococcus aureus ATCC 13709 (+4% BSA); value ranges from 12-25 uM; outline: as §1
Mus musculus [26] = experiment: In vivo antibacterial activity (Staphylococcus aureus) in a lethal murine model at a dose of 4.6 mg/kg; activity expressed as no. of mice alive/total tested; 0/10
Mus musculus [27] = experiment: In vivo antibacterial activity (Staphylococcus aureus) in a lethal murine model at a dose of 37.6 mg/kg; activity expressed as no. of mice alive/total tested; 3/10
Mus musculus [28] = experiment: In vivo antibacterial activity (Staphylococcus aureus) in a lethal murine model at a dose of 75 mg/kg; activity expressed as no. of mice alive/total tested; 3/10
Huh-7 [29] = experiment: Cytotoxic concentration against Huh7 cells at 48 hours in MTT assay; value ranges from 25-50 uM; details: Homo sapiens, Huh-7, 48 h
Escherichia coli [30] = experiment: Minimum inhibitory concentration against Escherichia coli ATCC 25922
Staphylococcus aureus [31] = experiment: Minimum inhibitory concentration against Staphylococcus aureus ATCC 13709 (+4% BSA); value ranges from 3-6 uM
Streptococcus pyogenes [32] = experiment: Minimum inhibitory concentration against Streptococcus pyogenes ATCC 49399; value ranges from 1.5-3 uM
Klebsiella pneumoniae [33] = experiment: Minimum inhibitory concentration against Klebsiella pneumoniae ATCC 13383
Mus musculus [34] = experiment: In vivo antibacterial activity (Staphylococcus aureus) in a lethal murine model at a dose of 2 mg/kg; activity expressed as no. of mice alive/total tested; 10/10

## CN(CCCNC(=O)Nc1ccc(C(F)(F)F)cc1)CCCOc1ccc(Br)cc1Br
Mus musculus [1]
  No. of animals alive: 3
Proteus vulgaris
  MIC: 25 µM (≈ 14.2 µg/mL)
Huh-7 [2]
  CC50: > 100 µM
Staphylococcus aureus [3]
  MIC: 12 µM (≈ 6.81 µg/mL)
Mus musculus [4]
  No. of animals alive: 4
Enterococcus faecalis [5]
  MIC: 6 µM (≈ 3.4 µg/mL)
Mus musculus [6]
  No. of animals alive: 6
Klebsiella pneumoniae [7]
  MIC: 6 µM (≈ 3.4 µg/mL)
Mus musculus [8]
  No. of animals alive: 7
Staphylococcus aureus [9]
  MIC: 6 µM (≈ 3.4 µg/mL)
Streptococcus pyogenes [10]
  MIC: 6 µM (≈ 3.4 µg/mL)
Escherichia coli [11]
  MIC: 25 µM (≈ 14.2 µg/mL)
Mus musculus [12]
  No. of animals alive: 6
Mus musculus [13]
  No. of animals alive: 4
Staphylococcus aureus [14]
  MIC: 50 µM (≈ 28.4 µg/mL)
Pseudomonas aeruginosa
  MIC: > 100 µM
Enterococcus faecium
  MIC: > 100 µM

## Cc1ccc(N/C(S)=N/CCCNCc2cc(Br)cc(Br)c2)cc1
Staphylococcus aureus [15]
  MIC: 25 µM (≈ 11.8 µg/mL)

## S=C(NCCCNCc1cc(Br)cc(Br)c1)Nc1ccc(Cl)cc1
Staphylococcus aureus [3]
  MIC: 12 µM (≈ 5.9 µg/mL)

## O=C(NCCCNCc1ccc(OC(F)(F)F)cc1)Nc1ccc(C(F)(F)F)cc1
Staphylococcus aureus [16]
  MIC: 6 µM (≈ 2.61 µg/mL)

## S=C(NCCCNCc1cc(Br)cc(Br)c1)Nc1ccccc1Cl
Staphylococcus aureus [15]
  MIC: 25 µM (≈ 12.3 µg/mL)

## COc1ccccc1/N=C(\S)NCCCNCc1cc(Br)cc(Br)c1
Staphylococcus aureus [17]
  MIC: > 100 µM

## O=C(NCCCNCc1cc(Br)cc(Br)c1)Nc1ccc(OC(F)(F)F)cc1
Staphylococcus aureus [3]
  MIC: 12 µM (≈ 6.3 µg/mL)

## O=C(NCCCNCc1cc(C(F)(F)F)cc(C(F)(F)F)c1)Nc1ccc(C(F)(F)F)cc1
Staphylococcus aureus [18]
  MIC: 100 µM (≈ 48.7 µg/mL)

## COc1cc(CNCCCNC(=O)Nc2ccc(C(F)(F)F)cc2)cc(OC)c1
Staphylococcus aureus [18]
  MIC: 100 µM (≈ 41.1 µg/mL)

## O=C(NCCCNCCCOc1ccc(Br)cc1Br)Nc1ccc(C(F)(F)F)cc1
Staphylococcus aureus [16]
  MIC: 6 µM (≈ 3.32 µg/mL)

## CN(C)c1ccc(CNCCCNC(=O)Nc2ccc(C(F)(F)F)cc2)cc1
Staphylococcus aureus [15]
  MIC: 25 µM (≈ 9.86 µg/mL)

## O=[N+]([O-])c1ccc(N/C(S)=N/CCCNCc2cc(Br)cc(Br)c2)cc1
Staphylococcus aureus [15]
  MIC: 25 µM (≈ 12.6 µg/mL)

## S=C(NCCCNCc1cc(Br)cc(Br)c1)Nc1ccc(Br)cc1
Staphylococcus aureus [15]
  MIC: 25 µM (≈ 13.4 µg/mL)

## O=C(NCCCNCc1cc(Cl)cc(Cl)c1)Nc1ccc(C(F)(F)F)cc1
Staphylococcus aureus [3]
  MIC: 12 µM (≈ 5.04 µg/mL)

## N#Cc1ccc(NC(=S)NCCCNCc2cc(Br)cc(Br)c2)cc1
Staphylococcus aureus [19]
  MIC: 50 µM (≈ 24.1 µg/mL)

## O=C(NCCCNCc1ccccc1)Nc1ccc(C(F)(F)F)cc1
Staphylococcus aureus [18]
  MIC: 100 µM (≈ 35.1 µg/mL)

## O=C(NCCCNCc1cc(Br)cc(Br)c1)Nc1cccc(C(F)(F)F)c1
Staphylococcus aureus [3]
  MIC: 12 µM (≈ 6.11 µg/mL)

## O=C(NCCCNCc1ccc(-c2ccccc2)cc1)Nc1ccc(C(F)(F)F)cc1
Mus musculus [20]
  No. of animals alive: 2
Enterococcus faecalis [21]
  MIC: > 100 µM
Klebsiella pneumoniae [22]
  MIC: 12 µM (≈ 5.13 µg/mL)
Proteus vulgaris
  MIC: 25 µM (≈ 10.7 µg/mL)
Mus musculus [23]
  No. of animals alive: 4
Escherichia coli [24]
  MIC: 12 µM (≈ 5.13 µg/mL)
Staphylococcus aureus [16]
  MIC: 6 µM (≈ 2.56 µg/mL)
Staphylococcus aureus [9]
  MIC: 6 µM (≈ 2.56 µg/mL)
Streptococcus pyogenes [10]
  MIC: 6 µM (≈ 2.56 µg/mL)
Staphylococcus aureus [25]
  MIC: 25 µM (≈ 10.7 µg/mL)
Mus musculus [26]
  No. of animals alive: 0
Mus musculus [27]
  No. of animals alive: 3
Mus musculus [28]
  No. of animals alive: 3
Huh-7 [29]
  CC50: 50 µM
Pseudomonas aeruginosa
  MIC: > 100 µM
Enterococcus faecium
  MIC: > 100 µM

## Fc1ccccc1/N=C(\S)NCCCNCc1cc(Br)cc(Br)c1
Staphylococcus aureus [19]
  MIC: 50 µM (≈ 23.8 µg/mL)

## O=C(NCCCNCc1cc(Br)cc(Br)c1O)Nc1ccc(C(F)(F)F)cc1
Staphylococcus aureus [17]
  MIC: > 100 µM

## CC(=O)NCC1CN(c2ccc(N3CCOCC3)c(F)c2)C(=O)O1 (single isomer, unassigned) [LINEZOLID]
Escherichia coli [30]
  MIC: > 100 µM
Proteus vulgaris
  MIC: 25 µM (≈ 8.43 µg/mL)
Staphylococcus aureus [31]
  MIC: 6 µM (≈ 2.02 µg/mL)
Enterococcus faecalis [5]
  MIC: 6 µM (≈ 2.02 µg/mL)
Streptococcus pyogenes [32]
  MIC: 3 µM (≈ 1.01 µg/mL)
Staphylococcus aureus [16]
  MIC: 6 µM (≈ 2.02 µg/mL)
Staphylococcus aureus [9]
  MIC: 6 µM (≈ 2.02 µg/mL)
Klebsiella pneumoniae [33]
  MIC: > 100 µM
Pseudomonas aeruginosa
  MIC: > 100 µM
Enterococcus faecium
  MIC: > 100 µM

## CN[C@H](CC(C)C)C(=O)N[C@H]1C(=O)N[C@@H](CC(N)=O)C(=O)N[C@H]2C(=O)N[C@H]3C(=O)N[C@H](C(=O)N[C@H](C(=O)O)c4cc(O)cc(O)c4-c4cc3ccc4O)[C@H](O)c3ccc(c(Cl)c3)Oc3cc2cc(c3O[C@@H]2O[C@H](CO)[C@@H](O)[C@H](O)[C@H]2O[C@H]2C[C@](C)(N)[C@H](O)[C@H](C)O2)Oc2ccc(cc2Cl)[C@H]1O [VANCOMYCIN]
Mus musculus [34]
  No. of animals alive: 10
